In ChEMBL document CHEMBL1157184, “Hymenoic acid, a novel specific inhibitor of human DNA polymerase lambda from a fungus of Hymenochaetaceae sp” (Bioorg Med Chem, 2008):

Tests used:
[1] = biological target: DNA polymerase beta (Homo sapiens, UniProt P06746); test: Inhibition of human DNA polymerase beta
[2] = Inhibition of human N terminal deleted DNA polymerase lambda Del-2 mutant
Outline: (§1)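 Dose-response was run on 0.05 U of full-length (residues 1–575), del-1 (133–575) or del-2 (245–575) human pol λ. Compound in DMSO was preincubated 10 min at 0 °C, then the reaction ran 60 min at 37 °C with poly(dA)/oligo(dT)12-18 and dTTP. Activity relative to the no-compound control; means ± SEM of three independent experiments.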

[3] = biological target: T1, DNA polymerase lambda (Homo sapiens, UniProt Q9UGP5); test: Inhibition of human DNA polymerase lambda; outline: as §1
T1 sequence (Q9UGP5 whole entry): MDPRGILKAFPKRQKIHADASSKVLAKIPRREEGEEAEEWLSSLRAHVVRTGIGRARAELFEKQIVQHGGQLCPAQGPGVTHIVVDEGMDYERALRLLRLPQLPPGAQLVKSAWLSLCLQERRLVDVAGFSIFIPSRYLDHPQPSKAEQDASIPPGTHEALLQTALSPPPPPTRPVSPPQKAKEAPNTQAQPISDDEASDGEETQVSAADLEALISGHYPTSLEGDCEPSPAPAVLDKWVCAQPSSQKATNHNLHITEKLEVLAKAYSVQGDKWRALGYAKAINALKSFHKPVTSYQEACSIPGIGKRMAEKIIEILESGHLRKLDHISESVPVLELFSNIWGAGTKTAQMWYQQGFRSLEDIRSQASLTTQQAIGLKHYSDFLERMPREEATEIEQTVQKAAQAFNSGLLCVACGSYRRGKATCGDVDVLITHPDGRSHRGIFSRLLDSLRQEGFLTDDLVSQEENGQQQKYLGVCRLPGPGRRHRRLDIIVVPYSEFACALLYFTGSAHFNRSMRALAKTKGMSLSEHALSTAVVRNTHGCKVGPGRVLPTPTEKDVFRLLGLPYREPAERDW

[4] = Inhibition of human N terminal deleted DNA polymerase lambda Del-1 mutant; outline: as §1

- IC50 [1]: > 200 µM
- IC50 [2]: > 200 µM
- IC50 [3]: 91.7 µM
- IC50 [4]: > 200 µM
Structure (SMILES): C/C(=C\CC[C@H](C)C(=O)O)[C@H]1CC[C@H](C(=O)O)CC1 [HYMENOIC ACID]
